Data set [1] deals with T1, Torpedo nACh receptor (Tetronarce californica, UniProt P02710+P02712+P02714+P02718). As to the kind of experiment: Photoincorporation of [3H]6 into nACh receptor-rich Torpedo membranes. The class given is binding. As to conditions: for effect on nACh receptor subunit photolabeling by [3H]6: absence of agonist (resting state), 100 μM drug. A digest of the protocol:
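Electric-organ membranes were held at 2 mg protein/mL in Torpedo saline (pH 7.0) with 1 mM oxidized glutathione. Aliquots (160 pmol ACh sites) were equilibrated 30 min with 1.7 μM tritiated test compound (12 Ci/mmol), alone or with 100 μM tetracaine, 100 μM phencyclidine, 300 μM parent anesthetic and/or 1 mM carbamylcholine. Samples were UV-irradiated (365 nm) on ice for 30 min, then run on SDS-PAGE. Read-outs were fluorography (2 weeks) and scintillation counting of excised subunit bands.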

The test system of data set [2] is Xenopus laevis tadpoles. The settings on record: read-out: General Anesthesia LoRR EC50, cited from earlier work.
For data set [3], the system named is GABAA receptor. The settings on record: cited from earlier work.
Data set [4] addresses α1β3γ2 GABAA receptors (benzodiazepine site) (Homo sapiens, UniProt P14867+P18507+P28472). The class given is binding. The settings on record: for Enhancement of specific [3H]flunitrazepam binding: maximal effect; for effect on [3H]flunitrazepam binding above 40 μM: above 40 μM up to 400 μM.
The conditions of data set [5]: pure propofol in water; cited from earlier work.
For data set [6], the target named is human α1β2γ2L GABAA receptor (Homo sapiens, UniProt P14867+P18507+P47870). Description: Two electrode voltage clamp of GABAA receptor currents in Xenopus oocytes. The settings on record: for Imax of GABA current enhancement / nH of GABA current enhancement: 3 μM GABA (~EC5); for nH of GABA concentration response curve in the presence of drug: 6 μM 6; for nH of GABA concentration response curve in the presence of drug / Shift in GABA dose response curve to the left: 4.4 μM propofol; for Shift in GABA dose response curve to the left: twice the tadpole anesthesia EC50: 6 μM 6. The class given is cell-based. In general terms: In two-electrode clamp one electrode senses voltage and the other passes current.
Chain of human α1β2γ2L GABAA receptor (P14867 28-456): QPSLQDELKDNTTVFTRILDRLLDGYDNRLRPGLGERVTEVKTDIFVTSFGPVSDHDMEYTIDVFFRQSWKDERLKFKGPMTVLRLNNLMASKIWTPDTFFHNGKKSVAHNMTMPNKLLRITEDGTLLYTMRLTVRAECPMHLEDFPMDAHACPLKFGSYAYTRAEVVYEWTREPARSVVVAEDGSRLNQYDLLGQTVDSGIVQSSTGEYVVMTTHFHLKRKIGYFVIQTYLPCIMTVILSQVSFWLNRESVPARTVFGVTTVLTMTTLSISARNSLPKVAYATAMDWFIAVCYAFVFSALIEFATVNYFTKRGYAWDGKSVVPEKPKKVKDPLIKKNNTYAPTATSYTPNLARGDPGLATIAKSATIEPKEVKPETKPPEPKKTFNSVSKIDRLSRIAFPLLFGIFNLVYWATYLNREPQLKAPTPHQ
Chain of human α1β2γ2L GABAA receptor (P47870 25-512 limits assumed): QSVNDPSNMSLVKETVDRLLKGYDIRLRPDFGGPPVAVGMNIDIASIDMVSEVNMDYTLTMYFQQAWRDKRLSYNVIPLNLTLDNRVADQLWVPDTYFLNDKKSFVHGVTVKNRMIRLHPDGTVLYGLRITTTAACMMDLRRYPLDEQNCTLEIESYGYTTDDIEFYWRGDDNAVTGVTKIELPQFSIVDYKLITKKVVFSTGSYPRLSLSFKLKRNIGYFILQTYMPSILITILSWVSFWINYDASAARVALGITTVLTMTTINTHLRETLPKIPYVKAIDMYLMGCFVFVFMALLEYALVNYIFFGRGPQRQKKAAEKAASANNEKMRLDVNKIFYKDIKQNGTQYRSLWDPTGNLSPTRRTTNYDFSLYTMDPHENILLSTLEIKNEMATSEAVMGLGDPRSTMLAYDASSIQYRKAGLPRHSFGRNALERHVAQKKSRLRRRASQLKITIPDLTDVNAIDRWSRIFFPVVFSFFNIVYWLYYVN
Chain of human α1β2γ2L GABAA receptor (P18507 40-475): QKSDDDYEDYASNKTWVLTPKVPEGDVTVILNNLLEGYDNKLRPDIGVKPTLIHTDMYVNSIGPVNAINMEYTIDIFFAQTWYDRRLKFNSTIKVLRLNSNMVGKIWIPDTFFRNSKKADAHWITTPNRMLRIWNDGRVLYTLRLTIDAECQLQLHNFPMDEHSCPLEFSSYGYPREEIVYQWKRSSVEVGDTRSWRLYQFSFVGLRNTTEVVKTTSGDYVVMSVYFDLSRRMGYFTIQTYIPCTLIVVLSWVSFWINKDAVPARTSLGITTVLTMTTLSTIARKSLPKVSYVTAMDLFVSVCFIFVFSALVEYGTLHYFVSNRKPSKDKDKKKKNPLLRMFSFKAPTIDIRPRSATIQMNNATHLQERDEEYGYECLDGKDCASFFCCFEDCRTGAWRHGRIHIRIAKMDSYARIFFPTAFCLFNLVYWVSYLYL

Data set [7] deals with T1, Torpedo nACh receptor. As to the kind of experiment: Inhibition of ACh-elicited currents of Torpedo nACh receptors in Xenopus oocytes. The class given is cell-based. As to conditions: 10 μM ACh (~EC20). The method in brief:
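Two-electrode voltage clamp at room temperature on Xenopus oocytes. Oocytes were injected with ~25 ng Torpedo subunit cRNA at 2α:1β:1γ:1δ, clamped at −50 mV and perfused with ND96 (pH 7.5) at ~2 mL/min. 10 μM ACh was applied, then ACh plus rising test compound (10 mM DMSO stock diluted in ND96). Applications lasted 15–20 s with ~3 min washes. Currents were normalized to ACh alone and fit to a logistic equation; 3 oocytes.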

Data set [8] concerns the target α1β3γ2 GABAA receptors (agonist site) (Homo sapiens, UniProt P14867+P18507+P28472). Description: Modulation of [3H]muscimol binding to GABAA receptor membranes from HEK293 cells.
Data set [9] deals with Xenopus laevis tadpoles. Description: General anesthetic potency, loss of righting reflexes. The class given is in vivo. The settings on record: recovery in fresh solution overnight.
Data set [10] is described as follows: Stability in aqueous buffer at 4°C. Type of data set: physicochemical. The settings on record: 0.01M Tris/HCl pH 7.4, concentration close to saturation. A digest of the protocol:
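Excess test compound was stirred 24 h in 0.01 M Tris/HCl, pH 7.4, and centrifuged at 10,000g to give a near-saturated solution. This was stored at 4°C and monitored over time by reverse-phase HPLC (acetonitrile elution).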

Data set [11] can be described thus: Octanol/water partition coefficient by HPLC. The class given is physicochemical. The settings on record: estimated by HPLC of both phases.
[12] abbreviates: added to carbamylcholine-treated samples.

“Also recorded” adds a separate entry of the source. Read-outs that look alike come from different tables or passages of the source. Marks after values point to notes of the source that are not given here.

T1 sequence (P02710 25-461): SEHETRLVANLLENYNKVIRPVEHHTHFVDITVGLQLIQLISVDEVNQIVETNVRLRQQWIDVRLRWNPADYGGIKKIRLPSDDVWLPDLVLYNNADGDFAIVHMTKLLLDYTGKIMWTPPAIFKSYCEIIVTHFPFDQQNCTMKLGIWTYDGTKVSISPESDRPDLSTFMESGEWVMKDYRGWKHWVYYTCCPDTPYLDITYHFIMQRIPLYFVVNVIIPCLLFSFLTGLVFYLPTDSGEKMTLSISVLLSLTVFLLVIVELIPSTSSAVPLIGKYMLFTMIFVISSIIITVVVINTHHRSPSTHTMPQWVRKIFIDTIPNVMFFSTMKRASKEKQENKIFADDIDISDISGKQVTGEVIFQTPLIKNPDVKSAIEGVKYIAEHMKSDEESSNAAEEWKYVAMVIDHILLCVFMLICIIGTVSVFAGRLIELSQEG
T1 sequence (P02712 25-493): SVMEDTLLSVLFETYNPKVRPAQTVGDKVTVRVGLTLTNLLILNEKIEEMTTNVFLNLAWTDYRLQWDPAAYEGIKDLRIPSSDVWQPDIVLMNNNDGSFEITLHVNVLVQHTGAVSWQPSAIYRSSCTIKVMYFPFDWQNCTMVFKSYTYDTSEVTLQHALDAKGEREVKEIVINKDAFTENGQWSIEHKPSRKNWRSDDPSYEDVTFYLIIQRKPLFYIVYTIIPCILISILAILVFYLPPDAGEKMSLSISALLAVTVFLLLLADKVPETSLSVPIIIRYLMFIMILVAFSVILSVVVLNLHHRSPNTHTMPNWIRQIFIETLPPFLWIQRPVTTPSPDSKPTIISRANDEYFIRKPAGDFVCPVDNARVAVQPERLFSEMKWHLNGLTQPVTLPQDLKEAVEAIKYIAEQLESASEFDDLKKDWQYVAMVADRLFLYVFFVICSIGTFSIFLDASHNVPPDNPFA
T1 sequence (P02714 18-506): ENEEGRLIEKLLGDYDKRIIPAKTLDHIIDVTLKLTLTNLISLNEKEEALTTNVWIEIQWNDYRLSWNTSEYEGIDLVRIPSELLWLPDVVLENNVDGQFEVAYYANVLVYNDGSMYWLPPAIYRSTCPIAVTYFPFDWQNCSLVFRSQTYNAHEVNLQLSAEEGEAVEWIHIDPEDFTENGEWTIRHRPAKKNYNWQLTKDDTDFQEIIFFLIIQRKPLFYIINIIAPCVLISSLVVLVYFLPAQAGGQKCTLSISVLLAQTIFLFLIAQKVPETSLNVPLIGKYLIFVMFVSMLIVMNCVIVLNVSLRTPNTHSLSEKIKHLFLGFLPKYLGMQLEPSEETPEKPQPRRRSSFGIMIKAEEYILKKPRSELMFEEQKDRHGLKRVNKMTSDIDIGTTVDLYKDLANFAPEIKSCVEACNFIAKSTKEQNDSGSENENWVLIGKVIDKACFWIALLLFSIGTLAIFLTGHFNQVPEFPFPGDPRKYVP
T1 sequence (P02718 22-522): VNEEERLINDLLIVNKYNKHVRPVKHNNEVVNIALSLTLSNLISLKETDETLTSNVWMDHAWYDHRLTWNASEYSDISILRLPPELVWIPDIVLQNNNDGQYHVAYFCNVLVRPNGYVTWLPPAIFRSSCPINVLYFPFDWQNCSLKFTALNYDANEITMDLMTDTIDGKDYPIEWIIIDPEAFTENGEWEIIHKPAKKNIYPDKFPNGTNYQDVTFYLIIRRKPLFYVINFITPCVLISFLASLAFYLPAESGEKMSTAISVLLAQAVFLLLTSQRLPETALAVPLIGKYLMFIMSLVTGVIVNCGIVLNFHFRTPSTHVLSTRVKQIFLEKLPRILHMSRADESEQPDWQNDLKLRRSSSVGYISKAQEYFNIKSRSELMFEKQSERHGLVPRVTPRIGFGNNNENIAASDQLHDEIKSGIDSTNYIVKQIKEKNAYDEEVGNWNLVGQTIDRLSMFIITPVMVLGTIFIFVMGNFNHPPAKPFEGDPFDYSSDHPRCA
Chain of α1β3γ2 GABAA receptors (benzodiazepine site) (P14867 28-456): as the sequence (P14867 28-456) above
Chain of α1β3γ2 GABAA receptors (benzodiazepine site) (P28472 26-473): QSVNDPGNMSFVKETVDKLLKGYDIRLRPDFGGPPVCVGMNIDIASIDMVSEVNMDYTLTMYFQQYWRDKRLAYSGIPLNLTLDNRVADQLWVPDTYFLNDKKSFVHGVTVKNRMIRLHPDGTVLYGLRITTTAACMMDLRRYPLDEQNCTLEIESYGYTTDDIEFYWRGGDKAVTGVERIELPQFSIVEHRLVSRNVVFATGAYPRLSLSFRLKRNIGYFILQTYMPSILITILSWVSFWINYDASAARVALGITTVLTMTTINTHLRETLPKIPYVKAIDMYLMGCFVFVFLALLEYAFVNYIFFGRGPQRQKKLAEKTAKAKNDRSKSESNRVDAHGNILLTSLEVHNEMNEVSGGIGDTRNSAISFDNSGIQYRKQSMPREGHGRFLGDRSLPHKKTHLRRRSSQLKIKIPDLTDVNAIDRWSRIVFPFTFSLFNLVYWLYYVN
Chain of α1β3γ2 GABAA receptors (benzodiazepine site) (P18507 40-475): as the sequence (P18507 40-475) above
Chain of α1β3γ2 GABAA receptors (agonist site) (P14867 28-456): as the sequence (P14867 28-456) above
Chain of α1β3γ2 GABAA receptors (agonist site) (P28472 26-473): as the sequence (P28472 26-473) above
Chain of α1β3γ2 GABAA receptors (agonist site) (P18507 40-475): as the sequence (P18507 40-475) above

In the case of `CC(C)c1cc(CCCC2(C)N=N2)cc(C(C)C)c1O` [[^3H]6, ^3H-2,6-Diisopropyl-4-[3-(3-methyl-3H-diazirin-3-yl)-propyl]-phenol], the “carbamylcholine-enhanced 3H photoincorporation in nACh receptor α-subunit” value in data set [1] (1.7 μM [3H]6) is recorded as 3000 cpm. Also, the “fraction of nACh receptor α-subunits photolabeled” value in data set [1] (1.7 μM [3H]6, carbamylcholine-enhanced) worked out at 0.2%.
A word on the EC50: it is the midpoint of the concentration-response curve. Turning to `CC(C)c1ccc(C2(C(F)(F)F)N=N2)cc1O` [m-TFD-propofol, 2-isopropyl-5-[3-(trifluoromethyl)-3H-diazirin-3-yl]phenol], the half-maximal effective concentration (EC50) in [2] (ref Hall et al, 2010 [13]) was 3100 nM. Also, the Direct activation result in data set [3] (m-TFD-propofol at 30 μM, ref Hall et al, 2010 [13]) is “no direct agonist activity”.
Take `CCCCNc1ccc(C(=O)OCCN(C)C)cc1` [tetracaine]: the “effect on nACh receptor subunit photolabeling by [3H]6” value in data set [1] was “little effect; also recorded: no effect”.
Consider `c1ccc(C2(N3CCCCC3)CCCCC2)cc1` [phencyclidine], for which the “effect on nACh receptor subunit photolabeling by [3H]6” value in data set [1] was “little effect”. In addition, the “additional decrease of [3H]6 photoincorporation” value in [1] (setting [12]) was ~ 20%.
Regarding `CC(C)c1cccc(C(C)C)c1O` [propofol, 2,6-diisopropylphenol], in data set [4] (1.5 nM [3H]flunitrazepam), the “Enhancement of [3H]flunitrazepam binding” value is reported as 2x ^a and the “Enhancement of specific [3H]flunitrazepam binding” value is listed as ~ 200%. Also, the “effect on [3H]flunitrazepam binding above 40 μM” value in data set [4] is recorded as “caused a rapid decrease in binding”. The “saturated concentration in water” value in data set [5] is on record as 1 ± 0.02 mM. Moreover, in [6], the “Imax of GABA current enhancement” value amounted to 16 ± 3%, the “nH of GABA current enhancement” value is on record as 1.7 ± 1.2, the “nH of GABA concentration response curve in the presence of drug” value was determined as 1.1 ± 0.3 and the “Shift in GABA dose response curve to the left” value is given as 11 ^a fold. The “Direct activation, current as % of maximal GABA response” value in [6] (absence of GABA) is listed as 30–50%. In data set [2] (ref Hall et al, 2010 [13]), the EC50 was 2800 nM. In addition, the 50% effective concentration (EC50) in data set [2] (ref Krasowski et al, 2001 [2]) was 1900 nM. Moreover, in data set [1] (setting [12]), the “additional increase of [3H]6 photoincorporation” value is given as ~ 20%. The “Direct activation, currents as % of the maximal GABA response” value in data set [3] (propofol alone) is 30 – 70%. The Direct activation in data set [3] (ref Krasowski et al, 2001 [2]) is 67%. Further, the “nH of ACh current inhibition” value in data set [7] stood at 0.8 ± 0.1. The “Enhancement of [3H]muscimol binding” value in [8] (3 nM [3H]muscimol) amounted to 2.4x ^a. For the same molecule, in data set [8] (above 30 μM), the “effect on [3H]muscimol binding above 30 μM” value is listed as “caused a sharp decrease in binding”.
As to `CC(C)c1cc(CCCC2(C)N=N2)cc(C(C)C)c1O` [Compound 6, 2,6-Diisopropyl-4-[3-(3-methyl-3H-diazirin-3-yl)-propyl]-phenol], the reversibility of anesthesia entry in data set [9] was “reversible”. For the same molecule, the “time stable in buffer” value in [10] is on record as “at least 2.5 days”. In [4], the EC50 was approximately 500 nM and the “effect on [3H]flunitrazepam binding above 40 μM” value is “caused no further change”. Besides, the “Enhancement of specific [3H]flunitrazepam binding” value in data set [4] (1.5 nM [3H]flunitrazepam) is listed as ~ 150%. For the same molecule, the octanol/water partition coefficient in data set [11] is 15,600 ± 1200. In addition, in [6], the “Imax of GABA current enhancement” value is listed as 22 ± 6%, the “nH of GABA current enhancement” value is recorded as 1.4 ± 1.3, the “nH of GABA concentration response curve in the presence of drug” value is reported as 0.9 ± 0.2 and the “Shift in GABA dose response curve to the left” value is recorded as 9 ^a fold. Also, in data set [7], the “nH of ACh current inhibition” value turned out to be 0.9 ± 0.2. The concentration giving a half-maximal response (EC50) in data set [8] is approximately 500 nM.

Values taken from paper PMC3580944 (Journal of medicinal chemistry, 2011).
